# In the library only some 1.3% were active in any assay of this set; here they are far more common.
# CHT block = inhibitors of human choline transporter CHT; CHT-expressing cells, membrane potential dye, choline response; active compounds read low; B-score at 10 µM; 0.86% of 310,000 active; AID 488975;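 active means B-score over 3 SD under the library average, and starting fluorescence ratio not unusually high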;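 further: choline stimulus applied at its EC90 after an EC20 pre-addition; B-score computed on integrated fluorescence ratio after choline addition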
# Target sequence (Q9GZV3 whole entry, looked up): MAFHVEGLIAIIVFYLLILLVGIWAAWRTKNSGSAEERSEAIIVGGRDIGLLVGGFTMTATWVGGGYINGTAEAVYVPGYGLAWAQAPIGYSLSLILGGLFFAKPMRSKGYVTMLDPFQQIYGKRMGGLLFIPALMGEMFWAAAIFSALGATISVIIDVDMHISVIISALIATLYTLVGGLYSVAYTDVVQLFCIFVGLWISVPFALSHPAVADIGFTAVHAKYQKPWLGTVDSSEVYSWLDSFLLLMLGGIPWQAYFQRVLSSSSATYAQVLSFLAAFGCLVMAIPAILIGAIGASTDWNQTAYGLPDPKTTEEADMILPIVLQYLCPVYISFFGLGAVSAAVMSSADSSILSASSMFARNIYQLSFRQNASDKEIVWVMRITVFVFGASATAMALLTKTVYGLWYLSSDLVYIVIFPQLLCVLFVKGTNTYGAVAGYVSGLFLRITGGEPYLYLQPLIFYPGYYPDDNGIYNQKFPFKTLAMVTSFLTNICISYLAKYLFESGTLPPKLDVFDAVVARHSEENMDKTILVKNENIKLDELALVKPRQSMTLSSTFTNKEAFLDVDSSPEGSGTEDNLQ
# proCasp3 act = procaspase-3 (human) activation; P42574; recombinant procaspase-3 D3A, Ac-DEVD-pNA absorbance 405 nm; activation, % at 8.5 µM; 0.11% of 330,000 active;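 active means activation above the mean of all tested compounds plus 3 SD, cut at about 21% in these data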;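 further: 0% = DMSO alone and 100% = DMSO wells spiked with extra 5 µM PC-3 D3A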
#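 material = Procaspase-3 D3A mutant | probe or stimulus = Ac-DEVD-pNA | compound = single dose, 8.5 µM nominal compound, 0.8% DMSO | timing = 1 h preincubation, 2 h reaction | measured by = 405 nm absorbance of p-nitroaniline, reads at 0 and 120 min | benchmarks = DMSO-only low control, 5 µM PC-3 D3A high control | repeats = singlicate, each compound tested once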
# CHT allo act = allosterically activates the human high affinity choline transporter | CHT-expressing cells, membrane potential dye, choline EC20; active compounds read high; LV-AA mutant CHT in HEK293 cells | Q9GZV3 | 0.49% of 310,000 active | B-score at 10 µM;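 active means initial fluorescence not abnormally high and integrated response B-score, plate-corrected, over 3 SD above library mean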
# procasp7 counter = counter-screen: procaspase-7 (human) activation | AID 463210 | activation, % at 8.5 µM | recombinant procaspase-7, Ac-DEVD-pNA absorbance 405 nm; D23A/D198A/D206A triple mutant, cannot self-cleave; scale: DMSO 0, 5 µM enzyme 100 | P55210 | 0.093% of 330,000 active;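 active means percent activation above the screen-wide mean plus 3 SD, cut at about 25% in these data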
#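 Detection: p-Nitroaniline absorbance at 405 nm, read at 0 and 120 min; system: Uncleavable procaspase-7 mutant enzyme; evaluation: % activation from two-timepoint absorbance difference, scaled to controls; times: 1 h enzyme–compound preincubation and 2 h substrate reaction, both 25 °C; buffer or medium: Zinc-free HEPES pH 7.4 with 300 mM NaCl, 0.01% Triton X-100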
# CHT block conf = confirmation of human choline transporter CHT inhibitors. shares compounds with CHT block. 70% of 2,400 active. CHT activity remaining % of control (active compounds read low), % at 10 µM. CHT-expressing cells, choline membrane potential dye; LV-to-AA substituted CHT, HEK293 cells;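 active means choline transporter activity left, mean of duplicates at 10 µM, below buffer-only control mean minus 3 SD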;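 further: depolarization triggered by choline at its EC90 following an EC20 pre-addition; 0% = hemicholinium-3 full block and 100% = buffer-only control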
# HEK293 MPD ctr = activity in parental HEK293 cells lacking CHT; membrane potential dye, choline response; active = decrease or increase beyond buffer ±3SD; membrane potential ratio readout (active if shifted either direction beyond buffer ±3SD; no single direction) at 10 µM; shares compounds with CHT block; 4% of 2,400 active; AID 493222;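 further: parental cells lack the transporter so any hit is non-specific; ratio is peak minus trough fluorescence over baseline after EC90 choline challenge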
# An asterisk follows results filed as active; i = inactive; nt = no result shown.
SMILES,CHT block,proCasp3 act,CHT allo act,procasp7 counter,CHT block conf,HEK293 MPD ctr
COC(=O)COc1ccc(S(=O)(=O)N2CCN(c3ccccc3F)CC2)cc1,-5.2*,4,i,3,i,i
CN(NS(=O)(=O)c1ccc(Cl)cc1)c1ncc(C(F)(F)F)cc1Cl,i,-5,i,2,nt,nt
NC(=O)COC(=O)CC1CC2CCC1C2 (stereo unspecified),i,-6,i,1,nt,nt
Cc1cccc(NC(=O)CNC(=O)Cc2ccc(S(=O)(=O)N3CCOCC3)s2)c1C,nt,1,nt,0,nt,nt
O/N=C/c1ccc2cccc(OCc3ccccc3)c2n1,i,-2,i,-3,nt,nt
CC(C)NS(=O)(=O)c1ccc(CCC(=O)N2CCc3ccccc3C2)cc1,-5.1*,2,i,3,46%*,i
Cc1ccccc1OCCSc1nnc(C)n1-c1ccccc1,-5.2*,-3,i,-3,i,i
CC(C)C(NC(=O)c1ccccc1NC(=O)c1ccccc1)C(=O)NCCCn1ccnc1 (stereo unspecified),i,-8,i,-9,nt,nt
Cc1c(OC(C)C(=O)NCc2ccccn2)ccc2c3c(c(=O)oc12)CCC3 (stereo unspecified),i,3,i,3,nt,nt
CC(CNC(=O)c1ccc(-c2ccccc2)cc1)CN(C)C (stereo unspecified),i,-4,i,5,nt,nt
Nc1ccccc1C(=O)NC1CCCNC1=O (stereo unspecified),-16*,-7,i,0,i,i
CCCOP(=O)(c1ccc(N(C)C)cc1)C(O)c1ccc(Br)cc1 (stereo unspecified),-5.8*,-4,i,2,68%*,i
O=C(C[C@H]1C[C@H](C(=O)N2CCCCC2)[C@@]2(CCc3ccccc3)c3[nH]c4ccc(Cl)cc4c3CCN2C1=O)NCCN1CCOCC1,nt,3,nt,4,nt,nt
Cn1cc(CNC(=O)C2CCC(=O)N(Cc3ccc(Cl)cc3)C2)cn1 (stereo unspecified),i,6,i,11,nt,nt
CC1CCN(S(=O)(=O)c2ccc3c(c2)N(CC(=O)NCCCN2CCCCC2C)C(=O)CS3)CC1 (stereo unspecified),-5.5*,7,i,2,44%*,i
CN(C)C(/C=C/Nc1ccc(F)cc1)=C(C#N)C#N,i,0,i,15,nt,nt
COc1ccc(CN2CCN(C(=O)C3CCN(C(=O)Nc4ccccc4)CC3)CC2)cc1OC,nt,4,nt,-1,nt,nt
CSc1nnc(C)c(=O)n1COC(=O)c1ccc(S(=O)(=O)N(C)C)cc1,i,2,i,4,nt,nt
O=C(NC1CCCCC1)N(Cc1ccccc1)Cc1ccco1,-5.6*,2,i,-1,70%*,i
CC(C)Oc1ccc(CCNC(=O)CC2C(=O)NCCN2C)cc1 (stereo unspecified),i,2,i,2,nt,nt
O=C(O)CC(NC(=O)c1sc2ccccc2c1Cl)c1ccc(OC2CCCC2)cc1 (stereo unspecified),-5.2*,7,i,6,28%*,i
CC(C)C(NC(=O)c1ccccc1Br)c1ccccc1 (stereo unspecified),-5.3*,-2,i,-11,i,i
O=C(COc1ccccc1Cl)Nc1cccc(S(=O)(=O)NC2=NCCCCC2)c1,i,8,i,7,nt,nt
O=C(Nc1ccc(F)cc1F)C1CCCN(c2ncnc3c2nc2n3CCCCC2)C1 (stereo unspecified),i,3,i,16,nt,nt
COc1ccc(C(C)=O)cc1CSc1nnc(Nc2ccccc2)s1,i,8,i,6,nt,nt
SMILES,CHT block,proCasp3 act,CHT allo act,procasp7 counter,CHT block conf,HEK293 MPD ctr
CCOC(=O)c1ccccc1NC(=O)c1cn(CC)c2nc(C)ccc2c1=O,i,-11,i,8,nt,nt
CCN(CC)S(=O)(=O)c1cc(C(=O)N2CCc3ccccc32)ccc1Cl,-5.8*,0,i,-7,67%*,i
CC1(C)S[C@@H]2[C@H](NC(=O)[C@H](N)c3ccccc3)C(=O)N2[C@H]1C(=O)OC1OC(=O)c2ccccc21 (stereo partly specified),i,0,i,-2,nt,nt
CC(C)NS(=O)(=O)c1ccc(Br)c(C(=O)OC(C)C(=O)NC2CCCCC2C)c1 (stereo unspecified),i,6,i,2,nt,nt
O=C(Nc1nccs1)C1CC(=O)N(c2ccc(F)cc2)C1 (stereo unspecified),i,3,i,0,nt,nt
CC(C)(C)n1ncc2c(=O)n(CC(=O)OCc3ccccc3)cnc21,-6.7*,-1,i,13,i,i
FC(F)(F)c1cc(C(F)(F)F)c2ccc(N/N=C/c3ccccc3)nc2n1,i,-8,i,5,nt,nt
CCOC(=O)N/N=C/c1ccc(OCCSc2ccc(Cl)cc2)c(OC)c1,i,0,i,7,nt,nt
CC1(C(=O)NC(=S)NNC(=O)c2ccncc2)CCCCC1,i,-14,i,-21,nt,nt
CCC(C)(C)NC(=O)C(c1ccccn1)N(C(=O)c1csnn1)c1ccc(C)cc1 (stereo unspecified),-5.2*,0,i,-17,i,i
Cc1noc(/C=C/c2cccs2)c1S(=O)(=O)N1CCC(C(=O)NCCCN2CCC(C)CC2)CC1,-5.1*,-2,i,3,i,i
CC(NC(=O)c1cccc(S(=O)(=O)N2CCN(C)CC2)c1)c1ccc(Cl)cc1Cl (stereo unspecified),i,1,i,3,nt,nt
CN1/C(=C/C(=O)c2nc(S(C)(=O)=O)ncc2Cl)C(C)(C)c2ccccc21,-11*,-2,i,3,54%*,i
COc1cc(CCC(=O)NCc2ccc(F)cc2)cc(OC)c1OC,i,4,i,4,nt,nt
O=S(=O)(NCc1csc(-c2cccs2)n1)c1ccc(Cl)cc1,-6.6*,-3,i,3,70%*,i
Oc1ccccc1CN1CCCC(N2CCc3ccccc3C2)C1 (stereo unspecified),i,6,i,5,nt,nt
FC(F)(F)c1ccccc1NC(=S)Nn1cnnc1,i,nt,i,nt,nt,nt
CC(NC(=O)Cn1nc(-c2ccccc2)c2ccccc2c1=O)c1ccccc1 (stereo unspecified),-5.2*,-8,i,5,69%*,i
COc1cc(/C=C2\SC(=S)N(CCC(=O)Nc3cccc(O)c3)C2=O)cc(OC)c1OC,i,-6,i,-6,nt,nt
O=C(CSc1nnc(-c2ccncc2)n1Cc1ccco1)c1ccc(Cl)cc1,-5.8*,-1,i,-5,70%*,i
